Source: ChEMBL document CHEMBL1132160, “Structure-antiviral activity relationship in the series of pyrimidine and purine N-[2-(2-phosphonomethoxy)ethyl] nucleotide analogues. 1. Derivatives substituted at the carbon atoms of the base” (J Med Chem, 1999)
In brackets after ≈: the same amount, converted by molar mass.

How the values were obtained:
Human alphaherpesvirus 1 [1] = test: Inhibitory activity against herpes simplex virus type 1 (HSV-1) KOS strain; assay type: functional, organism-based
Method in brief: (§1)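 Confluent E6SM cell cultures were inoculated with 100 CCID50 of virus and allowed 1 h for adsorption. Residual virus was then removed, and the cells were incubated with test compound at 400, 200, 100, ... μg/mL. Viral cytopathicity was scored once it reached completion in untreated infected controls.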

[2] = Inhibitory activity against murine sarcoma virus induced transformation of murine C3H/3T3 embryo fibroblasts; assay type: functional, Mus musculus
Method in brief: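 Murine C3H/3T3 embryo fibroblasts were seeded at 5 × 10⁵ cells/mL. After 24 h they were infected with 80 focus-forming units of MSV for 90–120 min at 37 °C. The medium was then replaced with fresh medium containing various compound concentrations, and transformation was examined microscopically after 6 days.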

Human alphaherpesvirus 2 [3] = test: Inhibitory activity against herpes simplex virus type 2 (HSV-2) G strain; assay type: functional, organism-based; method in brief: as §1
Cytomegalovirus [4] = test: Inhibitory activity against cytomegalovirus (CMV) AD 169 strain; assay type: functional, organism-based; details: Human betaherpesvirus 5
Method in brief: (§2)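 HEL cell cultures, grown to confluence, received 100 CCID50 of virus. After 1 h adsorption, the inoculum was removed and the cultures were incubated with serial concentrations of compound (400, 200, 100, ... μg/mL).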

Cytomegalovirus [5] = test: Inhibitory activity against cytomegalovirus (CMV) Davis strain; assay type: functional, organism-based; details: Human betaherpesvirus 5; method in brief: as §2
[6] = tested on: Human immunodeficiency virus 1; test: Inhibition of human immunodeficiency virus type 1 (HIV-1) induced cytopathogenicity in CEM cells; assay type: functional, organism-based; details: Human immunodeficiency virus 1, CCRF-CEM
Method in brief: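 CEM cells (~3 × 10⁵ cells/mL) were infected with 100 CCID50 of HIV-1 (IIIB)/mL and plated with dilutions of compound. After 4 days at 37 °C, giant cell formation was assessed microscopically.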

Vaccinia virus = test: Inhibitory activity against vaccinia virus (VV); assay type: functional, organism-based; details: Orthopoxvirus vaccinia
Method in brief: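 Confluent E6SM cell cultures were inoculated with 100 CCID50 of virus and left for 1 h adsorption, then residual virus was removed. Cultures were incubated with test compound at serial concentrations (400, 200, 100, ... μg/mL). Virus-induced cytopathicity was scored once it reached completion in untreated infected control cultures.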

[7] = tested on: Human immunodeficiency virus 2; test: Inhibition of human immunodeficiency virus type 2 (HIV-2) induced cytopathogenicity in CEM cells; assay type: functional, organism-based; details: Human immunodeficiency virus 2, CCRF-CEM
Human alphaherpesvirus 1 [8] = test: Inhibitory activity against herpes simplex virus type 1 (HSV-1) McIntyre strain; assay type: functional, organism-based; method in brief: as §1
Human alphaherpesvirus 2 [9] = test: Inhibitory activity against herpes simplex virus type 2 (HSV-2) Lyons strain; assay type: functional, organism-based; method in brief: as §1
Human alphaherpesvirus 1 [10] = test: Inhibition of herpes simplex virus type 1 (HSV-1) F strain; assay type: functional, organism-based; method in brief: as §1
[11] = Inhibitory activity against herpes simplex virus type 2 (HSV-2) 196 strain; assay type: functional; method in brief: as §1
[12] = tested on: Human immunodeficiency virus 1; test: Inhibitory activity of compound against human immunodeficiency virus type 1 (HIV-1) induced cytopathogenicity in MT-4 cells; assay type: functional, organism-based; details: Human immunodeficiency virus 1, MT4
Method in brief: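 Human MT-4 cells (~4 × 10⁵ cells/mL) were infected with 100 CCID50 of HIV-1 (IIIB)/mL and seeded into wells containing compound dilutions. After 5 days at 37 °C, viable cells were counted by trypan blue exclusion in a blood cell counting chamber.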

Row | Structure (SMILES) | EC50 (Human alphaherpesvirus 1 [1]) [µg/mL] | EC50 [2] [µg/mL] | EC50 (Human alphaherpesvirus 2 [3]) [µg/mL] | EC50 (Cytomegalovirus [4]) [µg/mL] | EC50 (Cytomegalovirus [5]) [µg/mL] | EC50 [6] [µg/mL] | EC50 (Vaccinia virus) [µg/mL] | EC50 [7] [µg/mL] | EC50 (Human alphaherpesvirus 1 [8]) [µg/mL] | EC50 (Human alphaherpesvirus 2 [9]) [µg/mL] | EC50 (Human alphaherpesvirus 1 [10]) [µg/mL] | EC50 [11] [µg/mL] | EC50 [12] [µg/mL]
1 | Nc1nc(O)nc2c1ncn2CCOCP(=O)(O)O | > 400 | 123 (≈ 425 µM) | > 400 | > 50 | > 50 | > 100 | > 50 | > 100 | – | – | – | – | –
2 | CC(C)OP(=O)(COCCn1cnc2c(S)ncnc21)OC(C)C | > 400 | > 40 | > 400 | > 50 | > 50 | > 100 | > 400 | > 100 | – | – | – | – | –
3 | Nc1nc(=O)n(CCOCP(=O)(O)O)cc1Br | 20 (≈ 61 µM) | 19.2 (≈ 58.5 µM) | 150 (≈ 457 µM) | 30 (≈ 91.4 µM) | 33 (≈ 101 µM) | > 100 | > 400 | > 100 | 70 (≈ 213 µM) | 70 (≈ 213 µM) | 40 (≈ 122 µM) | 100 (≈ 305 µM) | –
4 | Nc1ncnc2c1ncn2CCOCP(=O)(O)O [ADEFOVIR] | 3.6 (≈ 13.2 µM) | – | 1.1 (≈ 4.03 µM) | 30 (≈ 110 µM) | 77 (≈ 282 µM) | – | – | – | – | – | – | – | –
5 | CC(C)OP(=O)(COCCn1cnc2c(O)nc(N)nc21)OC(C)C | 240 (≈ 643 µM) | 13.5 (≈ 36.2 µM) | 400 (≈ 1070 µM) | > 50 | > 50 | > 100 | – | > 100 | 80 (≈ 214 µM) | 240 (≈ 643 µM) | 240 (≈ 643 µM) | 240 (≈ 643 µM) | –
6 | CC(C)OP(=O)(COCCn1cnc2c(N)ncnc21)OC(C)C | > 400 | > 40 | > 400 | 8 (≈ 22.4 µM) | 30 (≈ 84 µM) | – | > 400 | – | – | – | – | – | 171 (≈ 479 µM)
7 | CC(C)CCCCCOP(=O)(COCCn1cnc2nc(N)nc(O)c21)OCCCCCC(C)C | > 16 | > 8 | > 16 | 11 (≈ 21.4 µM) | 11 (≈ 21.4 µM) | > 20 | > 16 | > 20 | – | – | – | – | –
8 | O=P(O)(O)COCCn1cnc2c(S)ncnc21 | > 400 | > 200 | > 400 | 25 (≈ 86.1 µM) | 20 (≈ 68.9 µM) | > 100 | > 400 | > 100 | > 400 | > 400 | > 400 | > 400 | –
9 | CCOP(=O)(COCCn1cnc2c(N)ncnc21)OCC | – | > 40 | – | – | – | > 100 | – | > 100 | – | – | – | – | –
10 | Nc1cc2ncn(CCOCP(=O)(O)O)c2c(O)n1 | > 200 | – | > 200 | > 100 | > 100 | – | – | – | > 200 | > 200 | > 200 | > 200 | –
11 | CC(C)OP(=O)(COCCn1c(Br)nc2c(O)nc(N)nc21)OC(C)C | > 400 | > 40 | > 400 | > 50 | > 50 | > 100 | – | > 100 | 240 (≈ 531 µM) | 240 (≈ 531 µM) | 240 (≈ 531 µM) | 240 (≈ 531 µM) | –
12 | Nc1nc(N)c2nc(Br)n(CCOCP(=O)(O)O)c2n1 | 20 (≈ 54.5 µM) | 2.43 (≈ 6.62 µM) | 20 (≈ 54.5 µM) | 8 (≈ 21.8 µM) | 12 (≈ 32.7 µM) | > 100 | 300 (≈ 817 µM) | > 100 | 20 (≈ 54.5 µM) | 20 (≈ 54.5 µM) | 7 (≈ 19.1 µM) | 70 (≈ 191 µM) | –
13 | Cc1nc(N)nc2c1ncn2CCOCP(=O)(O)O | > 200 | 30 (≈ 104 µM) | 400 (≈ 1390 µM) | > 50 | > 50 | > 100 | > 400 | > 100 | – | – | – | – | –
14 | Nc1nnc(N)c2c1ncn2CCOCP(=O)(O)O | > 200 | 124 (≈ 430 µM) | > 200 | > 50 | > 50 | > 100 | > 200 | > 100 | > 200 | > 200 | > 200 | > 200 | –
15 | Nc1nc(Cl)c2ncn(CCOCP(=O)(O)O)c2n1 | 0.23 (≈ 0.748 µM) | > 0.16 | 0.38 (≈ 1.24 µM) | 0.05 (≈ 0.163 µM) | 0.3 (≈ 0.975 µM) | > 0.16 | – | > 0.16 | 0.22 (≈ 0.715 µM) | 0.38 (≈ 1.24 µM) | 0.13 (≈ 0.423 µM) | 0.38 (≈ 1.24 µM) | –
